In ChEMBL document CHEMBL1157379, “Transcriptional response of Candida parapsilosis following exposure to farnesol” (2007):
The source made the active and inactive calls. No cut-off for these calls is given here.

What was measured:
Candida parapsilosis [1] = test: Increase in PDB1 gene expression in Candida parapsilosis CLIB214 at 50 uM after 2 hrs by microarray based transcriptional profiling relative to control; assay type: functional
Method in brief: (§1)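 Strain grown overnight in YPD at 30°C, diluted to A600 0.2 in YPD at 30°C; farnesol (40 mM methanol stock) added at 4 h (A600 0.8), final 50 μM; methanol-only control. Cells collected 2 h later for RNA. Labelled cDNA from 25 μg total RNA (Cy3/Cy5-dCTP) hybridized to 68-mer oligo arrays at 42°C ~16 h; six individual comparisons analysed statistically.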

Candida parapsilosis [2] = test: Increase in GIR2 gene expression in Candida parapsilosis CLIB214 at 50 uM after 2 hrs by microarray based transcriptional profiling relative to control; assay type: functional; method in brief: as §1
Candida parapsilosis [3] = test: Decrease in CTN1 gene expression in Candida parapsilosis CLIB214 at 50 uM after 2 hrs by microarray based transcriptional profiling relative to control; assay type: functional
Method in brief: (§2)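 Strain CLIB214 grown overnight in YPD at 30°C, diluted to A600 0.2 in fresh YPD at 30°C. After 4 h (A600 0.8), farnesol (40 mM methanol stock) added to 50 μM final, or an equal methanol volume as control; cells harvested 2 h later. RNA was accepted only with a 28S/18S ratio of 1.6–2.2. Cy3/Cy5-dCTP-labelled cDNA was made from 25 μg total RNA. Hybridisation was to duplicate-spotted 68-mer oligo arrays (3,849 genes) at 42°C for about 16 h. Six individual comparisons.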

Candida parapsilosis [4] = test: Antifungal activity against Candida parapsilosis CLIB214 assessed as growth inhibition at 50 uM added after 4 hrs of bacterial growth measured after 2 hrs; assay type: functional; settings: Lodderomyces parapsilosis
Method in brief: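 Overnight YPD culture at 30°C diluted to A600 0.2 in YPD. Farnesol added to 50 μM final at 2, 4, 6 or 8 h of growth (A600 about 0.8 at 4 h, 2.3 at 6 h, 6 at 8 h). Growth compared with methanol controls by A600 or cell counts.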

Candida parapsilosis [5] = test: Decrease in CGD gene ortholog accession number orf19.3603 expression in Candida parapsilosis CLIB214 at 50 uM after 2 hrs by microarray based transcriptional profiling relative to control; assay type: functional
Method in brief: (§3)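 Cells in YPD at 30°C treated with 50 μM farnesol at 4 h, with a methanol control. RNA harvested 2 h later and kept only if 28S/18S ratio was 1.6–2.2 with no degradation. 25 μg total RNA oligo-dT primed and labeled with Cy3/Cy5-dCTP. Labeled cDNA hybridized about 16 h at 42°C to duplicate-spotted 68-mer oligo arrays. Six individual comparisons analyzed statistically.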

Candida parapsilosis [6] = test: Decrease in SOL1 gene expression in Candida parapsilosis CLIB214 at 50 uM after 2 hrs by microarray based transcriptional profiling relative to control; assay type: functional; method in brief: as §2
Candida parapsilosis [7] = test: Decrease in CGD gene ortholog accession number orf19.7118 expression in Candida parapsilosis CLIB214 at 50 uM after 2 hrs by microarray based transcriptional profiling relative to control; assay type: functional; method in brief: as §2
Candida parapsilosis [8] = test: Decrease in PIKA gene expression in Candida parapsilosis CLIB214 at 50 uM after 2 hrs by microarray based transcriptional profiling relative to control; assay type: functional; method in brief: as §2
Candida parapsilosis [9] = test: Increase in STP2 gene expression in Candida parapsilosis CLIB214 at 50 uM after 2 hrs by microarray based transcriptional profiling relative to control; assay type: functional; method in brief: as §1
Candida parapsilosis [10] = test: Increase in CGD gene ortholog accession number orf19.3349 expression in Candida parapsilosis CLIB214 at 50 uM after 2 hrs by microarray based transcriptional profiling relative to control; assay type: functional; method in brief: as §2
Candida parapsilosis [11] = test: Increase in ADH7 gene expression in Candida parapsilosis CLIB214 by RT-PCR; assay type: functional, organism-based
Method in brief: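 RNA came from YPD cultures at 30°C given farnesol or methanol at 4 h (A600 0.8), harvested after 2 h. RT-PCR: 95°C hot start for 1.5 min, then 26 cycles (95°C 40 s, 55°C 2 min, 72°C 3 min), then a 5-min final extension at 72°C. Each gene's signal normalised to ACT1.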

Candida parapsilosis [12] = test: Decrease in CGD gene ortholog accession number orf19.4449 expression in Candida parapsilosis CLIB214 at 50 uM after 2 hrs by microarray based transcriptional profiling relative to control; assay type: functional; method in brief: as §3
Candida parapsilosis [13] = test: Increase in PXP2 gene expression in Candida parapsilosis CLIB214 at 50 uM after 2 hrs by microarray based transcriptional profiling relative to control; assay type: functional; method in brief: as §1
Candida parapsilosis [14] = test: Decrease in CGD gene ortholog accession number orf19.2517 expression in Candida parapsilosis CLIB214 at 50 uM after 2 hrs by microarray based transcriptional profiling relative to control; assay type: functional; method in brief: as §3
Candida parapsilosis [15] = test: Antifungal activity against Candida parapsilosis CLIB214 assessed as growth inhibition at 50 uM after 4 hrs; assay type: functional; settings: CLIB214, 4 h
Method in brief: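 C. parapsilosis CLIB214 grown overnight in YPD at 30°C, diluted to A600 0.2 in fresh YPD, grown 4 h (A600 0.8), then farnesol added at final 10, 20, 50 or 100 μM from a 40 mM methanol stock. Methanol-only controls. Growth followed by A600 or by cell counting with a particle counter.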

Candida parapsilosis [16] = test: Decrease in ERG1 gene expression in Candida parapsilosis CLIB214 at 50 uM after 2 hrs by microarray based transcriptional profiling relative to control; assay type: functional; method in brief: as §2
Candida parapsilosis [17] = test: Increase in CGD gene ortholog accession number orf19.3501 expression in Candida parapsilosis CLIB214 at 50 uM after 2 hrs by microarray based transcriptional profiling relative to control; assay type: functional; method in brief: as §2
Candida parapsilosis [18] = test: Cell cycle arrest in Candida parapsilosis CLIB214 assessed as accumulation at G1 phase at 50 uM added 4 hrs after […] growth; assay type: functional, organism-based
Method in brief: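 YPD culture diluted to A600 0.2 at 30°C. Farnesol added to 50 μM after 4 h. Budding cells scored by microscopy: unbudded as G1, small budded as S, large budded as G2/M. Compared with methanol controls.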

Candida parapsilosis [19] = test: Increase in CGD gene ortholog accession number orf19.6080 expression in Candida parapsilosis CLIB214 at 50 uM after 2 hrs by microarray based transcriptional profiling relative to control; assay type: functional; method in brief: as §2
Candida parapsilosis [20] = test: Increase in CGD gene ortholog accession number orf19.2446 expression in Candida parapsilosis CLIB214 at 50 uM after 2 hrs by microarray based transcriptional profiling relative to control; assay type: functional; method in brief: as §2
Candida parapsilosis [21] = test: Reduction in ERG9 gene expression in Candida parapsilosis CLIB214 by RT-PCR; assay type: functional, organism-based
Method in brief: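 Cultures in YPD at 30°C, diluted to A600 0.2; 50 μM farnesol (final) or methanol added at 4 h, RNA harvested 2 h later. RT-PCR: 95°C hot start 1 min 30 s, then 26 cycles (95°C 40 s, 55°C 2 min, 72°C 3 min), final 72°C 5 min; each gene signal normalized to ACT1.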

Candida parapsilosis [22] = test: Effect on GDH2 gene expression in Candida parapsilosis CLIB214 by microarray based transcriptional profiling; assay type: functional, organism-based; method in brief: as §2
Candida parapsilosis [23] = test: Decrease in CGD gene ortholog accession number orf19.3051 expression in Candida parapsilosis CLIB214 at 50 uM after 2 hrs by microarray based transcriptional profiling relative to control; assay type: functional; method in brief: as §3

## CC(C)=CCC/C(C)=C/CC/C(C)=C/CO [FARNESOL]
Candida parapsilosis [1]
  fold change (FC): 1.7
Candida parapsilosis [2]
  fold change (FC): 1.74
Candida parapsilosis [3]
  fold change (FC): 1.92
Candida parapsilosis [4]
  inhibition at 50 µM: 88.5%
Candida parapsilosis [5]
  fold change (FC): 1.92
Candida parapsilosis [6]
  fold change (FC): 1.54
Candida parapsilosis [7]
  fold change (FC): 1.56
Candida parapsilosis [8]
  fold change (FC): 1.65
Candida parapsilosis [9]
  fold change (FC): 1.63
Candida parapsilosis [10]
  fold change (FC): 1.78
Candida parapsilosis [11]
  Activity: Active
Candida parapsilosis [12]
  fold change (FC): 1.59
Candida parapsilosis [13]
  fold change (FC): 2.04
Candida parapsilosis [14]
  fold change (FC): 1.69
Candida parapsilosis [15]
  inhibition at 50 µM: 25.5%
Candida parapsilosis [16]
  fold change (FC): 2.24
Candida parapsilosis [17]
  fold change (FC): 1.63
Candida parapsilosis [18]
  Activity: Active
Candida parapsilosis [19]
  fold change (FC): 1.52
Candida parapsilosis [20]
  fold change (FC): 1.59
Candida parapsilosis [21]
  Activity: Active
Candida parapsilosis [22]
  Activity: inactive
Candida parapsilosis [23]
  fold change (FC): 1.67
